Laboratory results published in ChEMBL document CHEMBL3808358, “Rational Design of Small Peptides for Optimal Inhibition of Cyclooxygenase-2: Development of a Highly Effective Anti-Inflammatory Agent” (J Med Chem, 2016).
The source made the active and inactive calls. The calls are words filed in the database; no cut-off is given here. Residues, ends and D or L forms follow the SMILES beside them.

What was measured:
[1] = system: Mus musculus; assay: Analgesic activity in Swiss albino mouse assessed as reduction in capsaicin-induced paw licking at 5 to 10 mg/kg, ip dosed 30 mins before capsaicin injection measured for 10 mins in presence of […] A23187 pre-treated 30 mins before compound dosing; type: functional, organism-based
Summary of the method: (§1)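 Mice of either sex (25-35 g), 5 per group. The modulator is given 30 min before the test compound, and capsaicin 30 min after that: substance P 10 µg/kg, L-arginine 40 mg/kg, L-NAME 20 mg/kg, veratrine 125 µg/kg, A23187 20 µg/kg, glipizide 30 µg/kg. Capsaicin is 1.6 μg in 20 μL intraplantar. Paw lickings are counted for 10 min.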

[2] = system: Mus musculus; assay: Analgesic activity in Swiss albino mouse assessed as reduction in capsaicin-induced paw licking at 5 to 10 mg/kg, ip dosed 30 mins before capsaicin injection measured for 10 mins in presence of voltage-gated sodium channel opener veratrine pre-treated 30 mins before compound dosing; type: functional, organism-based; summary of the method: as §1
[3] = target: Prostaglandin G/H synthase 1 (Homo sapiens) (UniProt P23219); assay: Binding affinity to COX1 (unknown origin) at 100 uM by isothermal titration calorimetry
Prostaglandin G/H synthase 1 (Homo sapiens), sequence (P23219 whole entry): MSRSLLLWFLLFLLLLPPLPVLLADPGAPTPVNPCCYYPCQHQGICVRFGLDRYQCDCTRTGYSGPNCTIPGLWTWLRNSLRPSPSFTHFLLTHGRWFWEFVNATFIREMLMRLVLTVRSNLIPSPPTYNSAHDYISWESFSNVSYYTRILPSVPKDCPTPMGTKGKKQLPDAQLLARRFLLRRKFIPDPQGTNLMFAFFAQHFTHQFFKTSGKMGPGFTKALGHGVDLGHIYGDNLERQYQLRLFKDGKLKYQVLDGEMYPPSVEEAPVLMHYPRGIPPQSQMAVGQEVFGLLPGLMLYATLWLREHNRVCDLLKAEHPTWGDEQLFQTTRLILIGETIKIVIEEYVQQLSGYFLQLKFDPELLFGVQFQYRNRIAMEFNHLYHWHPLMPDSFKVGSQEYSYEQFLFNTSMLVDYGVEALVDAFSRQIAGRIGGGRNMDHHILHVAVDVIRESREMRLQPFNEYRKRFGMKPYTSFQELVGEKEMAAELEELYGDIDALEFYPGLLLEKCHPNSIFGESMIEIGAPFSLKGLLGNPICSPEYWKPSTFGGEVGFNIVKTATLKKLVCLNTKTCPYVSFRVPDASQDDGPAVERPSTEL
Summary of the method: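 Isothermal titration calorimetry in HEPES buffer, pH 7.4. The ligand stock is 100 μM in ethanol/HEPES (1:99). The syringe is stirred at 500 rpm and delivers 19 injections of 2 μL into the enzyme-containing cell at 120 s intervals. Heats from buffer-only control titrations are subtracted. The fit gives Ka, ΔH and ΔS. Run in triplicate.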

[4] = target: T1, Prostaglandin G/H synthase 2 (Homo sapiens, UniProt P35354); assay: Inhibition of human recombinant COX2 assessed as reduction in PGH2-derived PGF2alpha using arachidonic acid as substrate preincubated for 10 mins followed by substrate addition measured after 2 mins by enzyme immunoassay
T1 sequence (P35354 whole entry): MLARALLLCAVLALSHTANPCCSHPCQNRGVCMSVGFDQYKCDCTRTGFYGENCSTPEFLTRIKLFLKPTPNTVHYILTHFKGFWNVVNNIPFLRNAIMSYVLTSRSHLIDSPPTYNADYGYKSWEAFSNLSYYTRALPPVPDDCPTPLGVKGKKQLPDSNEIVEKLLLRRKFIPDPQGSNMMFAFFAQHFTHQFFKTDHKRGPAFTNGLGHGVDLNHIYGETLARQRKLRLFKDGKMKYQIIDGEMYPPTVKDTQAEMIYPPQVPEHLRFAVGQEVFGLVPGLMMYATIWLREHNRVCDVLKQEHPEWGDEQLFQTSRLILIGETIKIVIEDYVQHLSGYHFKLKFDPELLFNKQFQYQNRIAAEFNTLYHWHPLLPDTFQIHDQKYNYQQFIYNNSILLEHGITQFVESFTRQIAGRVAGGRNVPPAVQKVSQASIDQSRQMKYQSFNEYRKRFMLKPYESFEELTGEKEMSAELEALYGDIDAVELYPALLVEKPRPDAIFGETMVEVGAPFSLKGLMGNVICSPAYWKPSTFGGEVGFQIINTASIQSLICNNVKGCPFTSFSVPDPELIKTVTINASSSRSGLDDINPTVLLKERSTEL

[5] = system: Mus musculus; assay: Analgesic activity in Swiss albino mouse assessed as reduction in capsaicin-induced paw licking at 5 to 10 mg/kg, ip dosed 30 mins before capsaicin injection measured for 10 mins in presence of nitric oxide precursor L-arginine pre-treated 30 mins before compound dosing; type: functional, organism-based; summary of the method: as §1
[6] = system: Mus musculus; assay: Analgesic activity in Swiss albino mouse assessed as reduction in capsaicin-induced paw licking at 5 to 10 mg/kg, ip dosed 30 mins before capsaicin injection measured for 10 mins in presence of nitric oxide synthase inhibitor L-NAME pre-treated 30 mins before compound dosing; type: functional, organism-based; summary of the method: as §1
[7] = Selectivity index, ratio of IC50 for ovine COX1 to IC50 for human recombinant COX2
Summary of the method: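 Ovine COX-1 and human recombinant COX-2 with heme are preincubated with inhibitor for 10 min at 37 °C. Arachidonic acid is then added for 2 min at 37 °C. Prostaglandins are quantified by competitive AChE-tracer EIA, read at 420 nm. Four concentrations (10^-5 to 10^-8 M) are tested in triplicate. IC50 is taken from the dose-response curve of the mean % inhibition.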

[8] = system: Mus musculus; assay: Analgesic activity in Swiss albino mouse assessed as reduction in capsaicin-induced paw licking at 5 to 10 mg/kg, ip dosed 30 mins before capsaicin injection measured for 10 mins in presence of ATP-sensitive potassium channel blocker glipizide pre-treated 30 mins before compound dosing; type: functional, organism-based; summary of the method: as §1
[9] = system: Mus musculus; assay: Antiinflammatory activity in Swiss albino mouse assessed as reduction in carrageenan-induced paw edema by measuring paw thickness at 5 mg/kg, ip dosed 30 mins before carrageenan injection measured up to 300 mins by vernier calliper method relative to control; type: functional
[10] = system: Mus musculus; assay: Acute toxicity in Swiss albino mouse assessed as structural abnormality in myocardium up to 2000 mg/kg, po administered as single dose through gavage measured after 14 days by haematoxylin and eosin staining based assay; type: organism-based; settings: in vivo, 336 h
Summary of the method: (§2)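 Mice given vehicle or 50, 300 or 2000 mg Kg⁻¹ after 4 h fasting, three per group, following OECD 2001 guidance. At 14 days, one control animal and one 2000 mg Kg⁻¹ animal were sacrificed. Myocardium, liver and kidney were examined histologically by H and E staining.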

[11] = system: Mus musculus; assay: Acute toxicity in Swiss albino mouse assessed as gross behavioral abnormality up to 2000 mg/kg, po administered as single dose through gavage measured continuously for first 4 hrs and periodically for 24 hrs up to 14 days; type: organism-based; settings: in vivo
Summary of the method: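 Swiss albino mice of either sex (25-35 g), housed at 22 ± 2 °C on a 12 h light/dark cycle. Per OECD 2001 guidance, groups of three received vehicle or 50, 300 or 2000 mg Kg⁻¹ after 4 h fasting. The animals were watched continuously for the first 4 h and then periodically over 24 h for gross behavioural abnormality.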

[12] = system: Mus musculus; assay: Analgesic activity in Swiss albino mouse assessed as reduction in formalin-induced paw flinches in neurogenic phase at 5 mg/kg, ip dosed 30 mins before formalin injection measured up to 5 mins; type: functional, organism-based
Summary of the method: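 Swiss albino mice of either sex (25-35 g). 20 μL of 2% formalin is injected into the plantar surface of the right hind paw 30 min after treatment. Hind paw flinches are counted for the neurogenic phase (0-5 min) and the inflammatory phase (15-30 min). Results are given as mean ± SEM.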

[13] = system: Mus musculus; assay: Analgesic activity in Swiss albino mouse assessed as reduction in capsaicin-induced paw licking at 5 to 10 mg/kg, ip dosed 30 mins before capsaicin injection measured for 10 mins in presence of substance P pre-treated 30 mins before compound dosing; type: functional, organism-based; summary of the method: as §1
[14] = target: Prostaglandin G/H synthase 1 (Homo sapiens) (UniProt P23219); assay: Inhibition of COX1 in healthy human whole blood assessed as calcium ionophore A23187-stimulated TXB2 level at 1 uM preincubated for 60 mins followed by A23187 addition measured after 30 mins by ELISA; type: tissue-based
Summary of the method: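 Fresh venous blood from a healthy volunteer is collected in EDTA. 1 mL samples receive compound, indomethacin or DMSO vehicle (final 1 μM). After 60 min, A23187 is added (final 50 μM). After 30 min, samples are centrifuged at 4 °C and TxB2 in plasma is measured by ELISA, read at 420 nm. Samples are run in duplicate.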

[15] = system: Mus musculus; assay: Acute toxicity in Swiss albino mouse assessed as structural abnormality in liver up to 2000 mg/kg, po administered as single dose through gavage measured after 14 days by haematoxylin and eosin staining based assay; type: organism-based; settings: in vivo, 336 h; summary of the method: as §2

For `COC(=O)[C@H](CC(C)C)NC(=O)[C@H](Cc1ccccc1)NC(=O)CNC(=O)CN` (H-GGFL-OMe), the Activity [1] was “Active”, the Activity [2] was “Active” and the Ka [3] was 0.41 ×10³ /M. For the same compound, the IC50 [4] was 60 nM, the Activity [5] was “inactive” and the Activity [6] was “Active”. The Ratio IC50 [7] was 100, the Activity [8] was “Active” and the inhibition in vivo at 5 mg/kg [9] was 60%. The Activity [10] was “Non-toxic”, the Activity [11] was “Non-toxic” and the Activity [12] was “inactive”. The Activity [13] was “inactive”, the Activity [14] was 5.8 ng/mL and the Activity [15] was “Non-toxic”.
